The values that follow come from ChEMBL document CHEMBL4382261, “Onydecalins, Fungal Polyketides with Anti- Histoplasma and Anti-TRP Activity” (J Nat Prod, 2018).

For assay [1], the target named is Transient receptor potential cation channel subfamily V member 4 (Homo sapiens, UniProt Q9HBA0). As to the kind of experiment: Antagonist activity at human TRPV4 channel expressed in HEK293 cells assessed as inhibition of GSK1016790A-induced calcium flux by Fluo-4-AM dye based fluorescence assay. Type of assay: cell-based. The method, boiled down:
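HEK-293 cells stably overexpressing human TRPV4 were loaded with Fluo-4 AM for 60 min at 37 °C. Compounds were preincubated 30 min in LHC-9 containing 1 mM probenecid and 0.75 mM trypan red. GSK1016790A 0.03 µM was the agonist. Fluorescence change was normalized to the maximal agonist response, and IC50 came from 8-point curves with n=2–3.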
On the technique in general: Calcium flux is commonly read through the fluorescence of an indicator in the cells.

The next assay has as its system Histoplasma capsulatum. As to the kind of experiment: Antifungal activity against Histoplasma capsulatum G217B after 10 to 14 days by microscopic method. Type of assay: functional. The method, boiled down: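 G217B yeast-phase cells were grown in brain-heart infusion for 3 days at 37 °C under 5% CO2, then used at 1×10⁴ cells/mL final in RPMI. Twofold dilutions were tested at 64 to 0.125 µg/mL final; itraconazole (16 µg/mL downward) and amphotericin B (16 to 0.008 µg/mL) were diluted similarly. Plates were incubated 10–14 days at 37 °C under 5% CO2, with vehicle controls.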

The next assay has as its system Aspergillus fumigatus. As to the kind of experiment: Antifungal activity against Aspergillus fumigatus Af293 at 0.25 to 64 ug/ml after 48 hrs by microscopic method. Type of assay: functional, organism-based. The method, boiled down: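 Af293 spores in RPMI with 0.1% Tween-80 were counted by hemocytometer and used at 1×10⁴ spores/mL final. Twofold compound dilutions in RPMI from DMSO stocks were tested at 64 to 0.125 µg/mL final in 96-well plates at 37 °C for 48 h, alongside DMSO-only and untreated controls.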

For a further assay, the system named is Candida albicans. As to the kind of experiment: Antifungal activity against Candida albicans SC5314 at 0.25 to 64 ug/ml after 48 hrs by microscopic method. Type of assay: functional, organism-based. Summed up:
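SC5314 yeast grown overnight in YPD at 30 °C were counted by hemocytometer and used at 1×10⁴ cells/mL final in YPD. Twofold compound dilutions from DMSO stocks were tested at 64 to 0.125 µg/mL final, incubated 48 h at 30 °C, with DMSO-only and untreated controls.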

Assay [2] addresses Transient receptor potential cation channel subfamily V member 1 (Homo sapiens, UniProt Q8NER1). In words: Antagonist activity at human TRPV1 channel expressed in human BEAS2B cells assessed as inhibition of […] by Fluo-4-AM dye based fluorescence assay. Format: cell-based.
Assay [3] has as its target Transient receptor potential cation channel subfamily M member 8 (Homo sapiens, UniProt Q7Z2W7). In words: Antagonist activity at human TRPM8 channel expressed in HEK293 cells assessed as inhibition of icilin-induced calcium flux by Fluo-4-AM dye based fluorescence assay. Format: cell-based. Summed up:
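Stable human TRPM8 HEK-293 cells, grown in DMEM:F12 with 5% FBS and Geneticin on gelatin-coated plates, were loaded with Fluo-4 AM for 60 min at 37 °C. Compounds were added 30 min before reading in LHC-9 with 1 mM probenecid and 0.75 mM trypan red. Icilin 50 µM was the agonist. Signal was normalized to the maximal agonist response, and IC50 came from 8-point curves with n=2–3.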

Values after ≈ are worked out from the molar mass of the structure shown. Active and inactive are the calls of the source. The calls are words filed in the database; no cut-off is given here.

Transient receptor potential cation channel subfamily M member 8, sequence (Q7Z2W7 whole entry): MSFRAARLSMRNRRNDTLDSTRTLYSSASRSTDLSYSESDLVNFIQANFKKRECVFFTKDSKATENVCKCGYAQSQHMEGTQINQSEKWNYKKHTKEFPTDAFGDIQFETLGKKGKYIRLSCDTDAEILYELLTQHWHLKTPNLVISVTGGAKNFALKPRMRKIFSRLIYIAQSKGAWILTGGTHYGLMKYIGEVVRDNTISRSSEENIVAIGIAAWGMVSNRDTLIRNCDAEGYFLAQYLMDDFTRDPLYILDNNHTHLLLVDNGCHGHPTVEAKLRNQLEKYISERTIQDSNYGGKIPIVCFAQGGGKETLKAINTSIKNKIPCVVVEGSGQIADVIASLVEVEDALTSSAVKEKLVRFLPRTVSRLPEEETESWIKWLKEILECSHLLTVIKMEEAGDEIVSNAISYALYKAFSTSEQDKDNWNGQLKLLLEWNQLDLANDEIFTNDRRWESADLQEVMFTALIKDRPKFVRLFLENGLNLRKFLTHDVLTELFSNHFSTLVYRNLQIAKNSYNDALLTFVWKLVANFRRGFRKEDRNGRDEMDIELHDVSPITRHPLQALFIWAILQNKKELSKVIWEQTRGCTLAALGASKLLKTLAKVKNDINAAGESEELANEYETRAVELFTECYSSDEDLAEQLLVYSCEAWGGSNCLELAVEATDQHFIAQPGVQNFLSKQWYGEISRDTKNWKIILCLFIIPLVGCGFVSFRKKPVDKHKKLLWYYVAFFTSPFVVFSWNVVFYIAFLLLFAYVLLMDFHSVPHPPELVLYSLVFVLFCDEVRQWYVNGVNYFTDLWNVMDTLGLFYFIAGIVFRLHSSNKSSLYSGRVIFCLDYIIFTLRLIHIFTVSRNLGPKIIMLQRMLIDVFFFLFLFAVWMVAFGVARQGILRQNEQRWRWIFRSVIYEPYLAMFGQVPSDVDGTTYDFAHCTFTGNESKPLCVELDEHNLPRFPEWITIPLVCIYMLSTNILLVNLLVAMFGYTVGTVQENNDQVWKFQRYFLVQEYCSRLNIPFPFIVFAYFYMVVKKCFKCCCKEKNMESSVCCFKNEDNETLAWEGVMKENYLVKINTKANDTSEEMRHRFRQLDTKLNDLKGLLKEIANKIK
Transient receptor potential cation channel subfamily V member 4, sequence (Q9HBA0 whole entry): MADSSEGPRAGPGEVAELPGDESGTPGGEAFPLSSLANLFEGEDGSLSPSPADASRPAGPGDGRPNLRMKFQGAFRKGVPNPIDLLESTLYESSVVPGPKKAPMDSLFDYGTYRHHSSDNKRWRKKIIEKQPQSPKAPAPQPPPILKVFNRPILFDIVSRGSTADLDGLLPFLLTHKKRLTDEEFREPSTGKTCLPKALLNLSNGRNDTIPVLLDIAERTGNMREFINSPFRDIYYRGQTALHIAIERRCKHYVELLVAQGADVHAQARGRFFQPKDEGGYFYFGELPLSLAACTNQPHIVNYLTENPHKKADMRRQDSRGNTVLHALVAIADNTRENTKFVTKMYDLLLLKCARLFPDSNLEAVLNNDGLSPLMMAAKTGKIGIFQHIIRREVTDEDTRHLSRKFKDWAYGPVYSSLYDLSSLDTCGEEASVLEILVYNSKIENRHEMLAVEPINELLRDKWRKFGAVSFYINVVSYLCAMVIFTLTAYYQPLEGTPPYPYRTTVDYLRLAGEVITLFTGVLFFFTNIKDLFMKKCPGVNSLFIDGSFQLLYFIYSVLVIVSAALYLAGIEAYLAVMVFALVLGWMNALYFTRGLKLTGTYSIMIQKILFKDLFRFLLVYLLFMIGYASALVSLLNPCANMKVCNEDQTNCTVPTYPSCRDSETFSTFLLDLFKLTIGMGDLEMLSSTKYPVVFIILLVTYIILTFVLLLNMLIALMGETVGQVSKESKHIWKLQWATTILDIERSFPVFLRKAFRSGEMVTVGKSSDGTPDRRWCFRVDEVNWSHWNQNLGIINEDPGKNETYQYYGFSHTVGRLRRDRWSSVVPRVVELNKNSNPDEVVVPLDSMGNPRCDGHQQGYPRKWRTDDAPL
Transient receptor potential cation channel subfamily V member 1, sequence (Q8NER1 whole entry): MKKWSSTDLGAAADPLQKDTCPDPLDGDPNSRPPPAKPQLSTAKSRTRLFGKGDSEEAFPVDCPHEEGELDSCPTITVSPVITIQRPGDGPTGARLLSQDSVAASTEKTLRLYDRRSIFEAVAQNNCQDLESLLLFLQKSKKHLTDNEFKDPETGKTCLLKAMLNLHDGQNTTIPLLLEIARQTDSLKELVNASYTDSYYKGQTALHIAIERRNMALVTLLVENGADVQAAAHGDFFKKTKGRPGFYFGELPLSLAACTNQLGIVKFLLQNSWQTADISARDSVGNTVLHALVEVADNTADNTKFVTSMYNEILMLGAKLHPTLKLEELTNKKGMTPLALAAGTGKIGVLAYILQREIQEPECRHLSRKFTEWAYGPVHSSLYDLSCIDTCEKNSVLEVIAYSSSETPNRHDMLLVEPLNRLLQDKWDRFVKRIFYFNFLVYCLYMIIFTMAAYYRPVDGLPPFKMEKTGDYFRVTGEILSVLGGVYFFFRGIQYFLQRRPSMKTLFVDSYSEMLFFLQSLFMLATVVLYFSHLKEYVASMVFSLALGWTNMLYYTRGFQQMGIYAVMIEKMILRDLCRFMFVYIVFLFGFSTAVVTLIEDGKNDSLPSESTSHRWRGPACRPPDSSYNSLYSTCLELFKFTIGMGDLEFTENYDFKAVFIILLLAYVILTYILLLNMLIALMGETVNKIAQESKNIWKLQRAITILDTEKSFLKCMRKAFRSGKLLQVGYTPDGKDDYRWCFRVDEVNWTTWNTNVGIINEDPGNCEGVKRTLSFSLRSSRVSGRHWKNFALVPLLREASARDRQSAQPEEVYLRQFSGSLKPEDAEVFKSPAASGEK

The IC50 is the concentration at which inhibition is half-maximal. As usually defined, the MIC is the least concentration at which growth counts as inhibited. `C/C=C(\C)[C@H]1C(C)=C[C@H]2C[C@@H](C)C[C@@H](C(=O)O)[C@@H]2[C@@]1(C)C(=O)c1cccnc1`: the values for the IC50 in assay [1] and in assay [2] were 45.9 µM and 81.6 µM, respectively. In the assay on Histoplasma capsulatum, the MIC is more than 64 µg/mL. Further, the outcome with Aspergillus fumigatus and in the assay with Candida albicans was inactive.

As to `C/C=C(\C)[C@H]1C(C)=C[C@H]2C[C@@H](C)C[C@@H](C(=O)O)[C@@H]2[C@@]1(C)C(=O)CCO`, the MIC in the assay on Histoplasma capsulatum is more than 64 µg/mL. In addition, the result with Aspergillus fumigatus and in the assay with Candida albicans was inactive. Besides, in assay [3], the IC50 is 18.5 µM.

Consider `C/C=C(\C)[C@H]1C(C)=C[C@H]2C[C@@H](C)C[C@H]3C(O)=C(C=O)C(=O)[C@]1(C)[C@H]23`, for which, in the assay with Histoplasma capsulatum, it took 2 µg/mL (≈ 6.09 µM) to inhibit growth (MIC). For the same molecule, the outcome in the assay with Aspergillus fumigatus and in the assay on Candida albicans was inactive.

Take `CCC(C)n1ncn(-c2ccc(N3CCN(c4ccc(OCC5COC(Cn6cncn6)(c6ccc(Cl)cc6Cl)O5)cc4)CC3)cc2)c1=O` (stereo not drawn) [ITRACONAZOLE]: in the assay on Histoplasma capsulatum, the MIC was found to be 0.001 µg/mL (≈ 0.00142 µM).

As to `C/C=C(\C)[C@H]1C(C)=C[C@H]2C[C@@H](C)C[C@H]3C(=O)/C(=C\NCCO)C(=O)[C@]1(C)[C@H]23`, it took 16 µg/mL (≈ 43.1 µM) to inhibit growth in the assay with Histoplasma capsulatum (MIC). The result in the assay on Aspergillus fumigatus and with Candida albicans was inactive. Moreover, in assay [3], the IC50 turned out to be 61.6 µM.

Regarding `C[C@@H]1[C@H](O)[C@@H](C)/C=C/C=C/C=C/C=C/C=C/C=C/C=C/[C@H](O[C@@H]2O[C@H](C)[C@@H](O)[C@H](N)[C@@H]2O)C[C@@H]2O[C@](O)(C[C@@H](O)C[C@@H](O)[C@H](O)CC[C@@H](O)C[C@@H](O)CC(=O)O[C@H]1C)C[C@H](O)[C@H]2C(=O)O` [AMPHOTERICIN B], in the assay with Histoplasma capsulatum, the MIC turned out to be 0.5 µg/mL (≈ 0.541 µM).
